The subject of data set [1] is Rattus norvegicus. The data set is described as follows: Compound was tested for anticonvulsant activity after Oral Administration into Rats by using MES screen test after 2h,dose 12.5 mg/kg; number of rats out of four which were protected. The data set is classed as functional. The method in brief: (§1)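 Rats received the compound orally. […] Rats were tested in the MES screen at 0.25, 0.5, 1, 2 and 4 h. Each value is the number of rats protected out of 4. The test followed NINDS procedures.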

The subject of data set [2] is Mus musculus. Briefly: Compound was tested for anticonvulsant activity after intraperitoneal injection into mice by using scPTZ screen test after 1 hr. It counts as functional. The conditions noted are these: ip. The gist of the method:
(§2)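 Quantitative intraperitoneal mouse testing in the MES, scPTZ or rotorod neurotoxicity screens at the peak time given for each compound (0.25–2 h). ED50 or TD50 reported in mg/kg with 95% CI and slope (SE).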

Data set [3] relates to Rattus norvegicus. Briefly: Compound was tested for anticonvulsant activity after Oral Administration into Rats by using MES screen test after 4h,dose 12.5 mg/kg; number of rats out of four which were protected. It counts as functional. The method in brief: as §1
Data set [4] deals with Mus musculus. Briefly: Anticonvulsant activity after intraperitoneal injection into mice by using MES screen test after 0.5 hr. It counts as functional.
The test system of data set [5] is Rattus norvegicus. Briefly: Compound was tested for anticonvulsant activity after Oral Administration into rat by using MES screen test after 4 hr. It counts as functional. The gist of the method:
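Rats dosed orally, typically at 50 mg/kg first, then mostly 12.5 mg/kg (some compounds at 30 mg/kg), and tested by maximal electroshock. Four rats per compound, scored at 0.25, 0.5, 1, 2 and 4 h as the number of rats protected out of 4.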

Data set [6] concerns Mus musculus. Briefly: Compound was tested for anticonvulsant activity after intraperitoneal injection into mice by using MES screen test after 4 hr. It counts as functional. The conditions noted are these: ip. The method in brief:
(§3)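 Mice injected intraperitoneally at 30, 100 and 300 mg/kg and examined 0.5 and 4 h afterwards. Each entry is the minimum dose giving activity (MES protection, scPTZ protection, or rotorod failure for neurotoxicity) in half or more of the mice. Activity is called absent if nothing occurs at 300 mg/kg.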

Data set [7] deals with Rattus norvegicus. The data set is described as follows: Compound was tested for anticonvulsant activity after Oral Administration into Rats by using MES screen test after 1h,dose 12.5 mg/kg; number of rats out of four which were protected. It counts as functional. The method in brief: as §1
For data set [8], the system named is Mus musculus. The data set is described as follows: Compound was tested for toxicity after intraperitoneal injection into mice by using toxicity screen test after 4 hr. It counts as organism-based. The conditions noted are these: in vivo, ip. The gist of the method:
as §3

The test system of data set [9] is Rattus norvegicus. The data set is described as follows: Compound was tested for anticonvulsant activity after Oral Administration into Rats by using MES screen test after 0.25h,dose 12.5 mg/kg; No activity was demonstarted. Details: dose 12.5 mg/kg. It counts as functional, organism-based. The gist of the method:
as §1

For data set [10], the system named is Rattus norvegicus. Briefly: Anticonvulsant activity after oral administration into rats. The data set is classed as functional. Details: concentration or dose not given beside the values.
A short description of data set [11]: Compound was tested for toxicity after oral administration in rat by using neurotoxicity screen test after 0.25-24 hr. It counts as organism-based. The conditions noted are these: in vivo. The gist of the method: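 Rat neurotoxicity after oral dosing, observed at 0.25, 0.5, 1, 2, 4, 6, 8 and 24 h (8 h omitted for one compound).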
The subject of data set [12] is Mus musculus. Briefly: Anticonvulsant activity after intraperitoneal injection into mice by using scPTZ screen test after 4 hr. The data set is classed as functional.
The nature of data set [13]: Compound was tested for toxicity after intraperitoneal injection into mice by using neurotoxicity screen test after 4 hr. The note with it: mouse, in vivo, ip. It counts as organism-based. The method in brief:
as §3

The subject of data set [14] is Mus musculus. Briefly: Toxicity after intraperitoneal injection into mice by using toxicity screen test after 0.5 hr. The data set is classed as organism-based. The note with it: in vivo, ip. The method in brief: as §3
The test system of data set [15] is Mus musculus. The data set is described as follows: Anticonvulsant activity after intraperitoneal injection into mice measured in a maximal electroshock scree (MES) screen. The data set is classed as functional. Background: Protection in the maximal electroshock model is a classic sign of anticonvulsant action.
A short description of data set [16]: Protection index = TD50/ED50. The data set is classed as ADME. The conditions noted are these: read-out: PI.
Data set [17] in a line: Partition coefficient (logP). The data set is classed as physicochemical. The conditions noted are these: octanol/water. The gist of the method: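 Partition between 1-octanol and buffer at pH 7.4, with solutions prepared in 1-octanol before buffer is added. Quantified by UV, using λmax and ε values measured in 1-octanol.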
Data set [18] relates to Rattus norvegicus. The data set is described as follows: Compound was tested for anticonvulsant activity after Oral Administration into Rats by using MES screen test after 0.25h,dose 50 mg/kg; number of rats out of four which were protected. It counts as functional. The method in brief: as §1
In data set [19] the test system is Rattus norvegicus. Briefly: Compound was tested for anticonvulsant activity after Oral Administration into Rats by using MES screen test after 1h,dose 50 mg/kg; number of rats out of four which were protected. The data set is classed as functional. The method in brief:
as §1

In data set [20] the test system is Rattus norvegicus. Briefly: Compound was tested for anticonvulsant activity after Oral Administration into Rats by using MES screen test after 4h,dose 50 mg/kg; number of rats out of four which were protected. It counts as functional. The method in brief:
as §1

For data set [21], the system named is Mus musculus. Briefly: Compound was tested for anticonvulsant activity after intraperitoneal injection into mice by using MES screen test after 1 hr. The conditions noted are these: ip. The data set is classed as functional. The gist of the method: as §2
Data set [22] concerns Mus musculus. The data set is described as follows: Compound was tested for anticonvulsant activity after intraperitoneal injection into mice by using scPTZ screen test after 0.5 hr. It counts as functional. The note with it: ip. The gist of the method:
as §3

In data set [23] the test system is Mus musculus. Briefly: Anticonvulsant activity after intraperitoneal injection into mice by using scPTZ screen after 0.5 hr. It counts as functional.
Data set [24] deals with Rattus norvegicus. The data set is described as follows: Compound was tested for anticonvulsant activity after Oral Administration into Rats by using MES screen test after 0.5h,dose 50 mg/kg; number of rats out of four which were protected. It counts as functional. The gist of the method:
as §1

Data set [25] relates to Rattus norvegicus. The data set is described as follows: Compound was tested for anticonvulsant activity after Oral Administration into Rats by using MES screen test after 2h,dose 50 mg/kg; number of rats out of four which were protected. The data set is classed as functional. The gist of the method: as §1
Data set [26] is described as follows: Compound was tested for […] after intraperitoneal injection into mice by using neurotoxicity screen test after 2 hr. It counts as organism-based. The note with it: mouse, in vivo, ip. The method in brief: as §2
Data set [27] relates to Mus musculus. The data set is described as follows: Compound was tested for anticonvulsant activity after intraperitoneal injection into mice by using scPTZ screen test after 0.25 hr. It counts as functional. The note with it: ip. The method in brief:
as §2

In data set [28] the test system is Rattus norvegicus. The data set is described as follows: Compound was tested for anticonvulsant activity after Oral Administration into Rats by using MES screen test after 2h,dose 12.50 mg/kg; number of rats out of four which were protected. The data set is classed as functional. The note with it: dose 12.5 mg/kg. The gist of the method:
as §1

Data set [29] has as its system Rattus norvegicus. Briefly: Compound was tested for anticonvulsant activity after Oral Administration into Rats by using MES screen test after 0.25h,dose 12.50 mg/kg; number of rats out of four which were protected. It counts as functional. The note with it: dose 12.5 mg/kg. The gist of the method:
as §1

For data set [30], the system named is Rattus norvegicus. The data set is described as follows: Compound was tested for anticonvulsant activity after Oral Administration into Rats by using MES screen test after 4h,dose 12.50 mg/kg; number of rats out of four which were protected. It counts as functional. The conditions noted are these: dose 12.5 mg/kg. The gist of the method: as §1
In data set [31] the test system is Mus musculus. Briefly: Compound was tested for anticonvulsant activity after intraperitoneal injection into mice by using MES screen test after 0.5 hr. It counts as functional. The note with it: ip. The method in brief:
as §3

The test system of data set [32] is Rattus norvegicus. The data set is described as follows: Compound was tested for anticonvulsant activity after Oral Administration into Rats by using MES screen test after 1h,dose 12.50 mg/kg; number of rats out of four which were protected. The conditions noted are these: dose 12.5 mg/kg. The data set is classed as functional. The method in brief:
as §1

The subject of data set [33] is Rattus norvegicus. The data set is described as follows: Compound was tested for anticonvulsant activity after Oral Administration into Rats by using MES screen test after 0.5h,dose 12.50 mg/kg; number of rats out of four which were protected. The data set is classed as functional. The conditions noted are these: dose 12.5 mg/kg. The gist of the method:
as §1

Data set [34] in a line: Compound was tested for toxicity after intraperitoneal injection into mice by using neurotoxicity screen test after 1 hr. It counts as organism-based. The note with it: mouse, in vivo, ip. The method in brief: as §2
Data set [35] can be described thus: Protection index = TD50/ED50 (MES). The conditions noted are these: mouse, in vivo; read-out: PI.

What is called ED50 is the dose at which the effect has come halfway, by size or by number of responders. In general, TD50 refers to the 50% point of the dose-response relation for the toxic effect studied. On to `CCC(C)c1ccc(Oc2ccc(/C=N\NC(N)=O)cc2)cc1` (stereo not given), for which the Activity in the data set on Rattus norvegicus [1] was 3; with Rattus norvegicus [3], 4; in the data set with Rattus norvegicus [7], 2; in the data set on Rattus norvegicus [9] it was “No activity”; with Rattus norvegicus [10] it was 2. Further, the ED50 worked out at 86.9 mg/kg in the data set on Mus musculus [2], 3.21 mg/kg in the data set with Rattus norvegicus [5] and 13.4 mg/kg with Mus musculus [6]. The Dose with Mus musculus [4] amounted to 100 mg/kg; in the data set on Mus musculus [8] it was 100 mg/kg; in the data set on Mus musculus [12], 100 mg/kg; with Mus musculus [14] it was 300 mg/kg; with Mus musculus [15], 30 mg/kg. The TD50 in [11] was > 322 mg/kg. In [13], this molecule had a TD50 at 4 h of 131 mg/kg. In data set [16], the selectivity ratio was found to be 1.51.
One may read the logP as a log measure of how a compound divides between an organic and an aqueous phase. Molecule `NC(=O)N/N=C/c1ccc(Oc2ccc(F)c(F)c2)cc1` gave a lipophilicity (logP) in [17] of 2.76. The Dose with Mus musculus [4] turned out to be 100 mg/kg; with Mus musculus [12], 300 mg/kg; in the data set on Mus musculus [23], 30 mg/kg; with Mus musculus [15] it was 30 mg/kg. In addition, the Activity with Rattus norvegicus [18] is on record as 2; with Rattus norvegicus [19], 4; with Rattus norvegicus [20], 4; in the data set on Rattus norvegicus [24] it was 4; with Rattus norvegicus [25], 4. Further, the ED50 in the data set on Rattus norvegicus [5] was 2.37 mg/kg; with Mus musculus [21], 14.5 mg/kg; in the data set with Mus musculus [22] it was 72.8 mg/kg. The TD50 in data set [11] was > 500 mg/kg. In addition, the selectivity ratio in data set [16] turned out to be 1.3. For the same molecule, the TD50 at 2 h in [26] amounted to 94.8 mg/kg.
With `Cc1ccc(Oc2ccc(/C=N/NC(N)=O)cc2)c(C)c1`, the Dose in the data set with Mus musculus [4] is 30 mg/kg; in the data set with Mus musculus [8], 100 mg/kg; with Mus musculus [12], 30 mg/kg; in the data set on Mus musculus [23] it was 30 mg/kg; in the data set on Mus musculus [14], 300 mg/kg; with Mus musculus [15] it was 30 mg/kg. In addition, the figures for the ED50 with Mus musculus [27] and with Mus musculus [31] were 33.6 mg/kg and 4.6 mg/kg, respectively. Moreover, the Activity in the data set with Rattus norvegicus [28] was found to be 4; in the data set on Rattus norvegicus [29] it was 1; with Rattus norvegicus [30], 4; in the data set on Rattus norvegicus [32], 4; in the data set with Rattus norvegicus [33], 4. Besides, in [34], the TD50 at 1 h came to 37 mg/kg.
Turning to `CC/C(=N/NC(N)=O)c1ccc(Oc2ccc(Br)cc2)cc1`, the Activity with Rattus norvegicus [1] is 4; in the data set with Rattus norvegicus [3], 4; in the data set on Rattus norvegicus [7], 4; in the data set with Rattus norvegicus [9], “No activity”; in the data set with Rattus norvegicus [10], 2. Besides, the Dose was 30 mg/kg in the data set on Mus musculus [4]; 100 mg/kg in the data set with Mus musculus [8]; 100 mg/kg with Mus musculus [23]; 300 mg/kg in the data set with Mus musculus [14]; 30 mg/kg in the data set on Mus musculus [15]. Further, the ED50 stood at 4.39 mg/kg in the data set with Rattus norvegicus [5] and 6.71 mg/kg with Mus musculus [6]. In addition, the selectivity ratio in data set [35] was found to be 7.82. This molecule returned a TD50 at 4 h in data set [13] of 52.5 mg/kg.

For the origin of these results see ChEMBL document CHEMBL1129428 (J Med Chem, 1996).
